Data reported in ChEMBL document CHEMBL4390675, “Dopamine D4 Receptor-Selective Compounds Reveal Structure-Activity Relationships that Engender Agonist Efficacy” (J Med Chem, 2019).
Activity calls are given as the source filed them. The rule behind the calls is not given here.

Assays:
[1] = target: T1, D(2) dopamine receptor (Homo sapiens, UniProt P14416); assay: Agonist activity at human D2L receptor expressed in CHOK1 cells assessed as induction of beta-arrestin recruitment measured after 90 mins by luminescence assay; type: cell-based
In short: (§1)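 PathHunter enzyme-complementation assay in CHO-K1 cells stably expressing human D2R long isoform, D3R or D4R, seeded overnight in Ham's F12/10% FBS. Compounds were diluted in PBS with 0.2 μM sodium metabisulfite and applied at multiple concentrations for 90 min at 37 °C. Detection reagent was added for 45–60 min at room temperature, then luminescence was read. Values are % of maximal dopamine response, from nonlinear regression of triplicate runs, mean ± SEM, n = 3–4.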

[2] = target: T2, D(4) dopamine receptor (Homo sapiens, UniProt P21917); assay: Antagonist activity at human D4 receptor expressed in CHOK1 cells assessed as inhibition of dopamine-induced beta-arrestin recruitment measured after 90 mins by luminescence assay; type: cell-based; conditions: read-out: IC50
T2 sequence (P21917 whole entry): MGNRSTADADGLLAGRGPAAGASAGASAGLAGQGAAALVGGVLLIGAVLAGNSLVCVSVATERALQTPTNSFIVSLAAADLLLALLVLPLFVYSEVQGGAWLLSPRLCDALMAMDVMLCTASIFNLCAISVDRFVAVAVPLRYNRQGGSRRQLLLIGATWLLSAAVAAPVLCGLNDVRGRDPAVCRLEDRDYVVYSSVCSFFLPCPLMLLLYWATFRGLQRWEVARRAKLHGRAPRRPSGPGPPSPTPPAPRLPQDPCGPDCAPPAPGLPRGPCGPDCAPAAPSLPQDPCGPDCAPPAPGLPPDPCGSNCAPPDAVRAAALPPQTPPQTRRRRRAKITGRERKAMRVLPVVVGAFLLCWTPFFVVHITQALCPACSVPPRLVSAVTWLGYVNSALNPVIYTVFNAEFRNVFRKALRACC

[3] = target: T2, D(4) dopamine receptor; assay: Agonist activity at human D4 receptor expressed in CHOK1 cells assessed as inhibition of forskolin-induced cAMP accumulation measured after 30 mins by Eu-cAMP tracer based TR-FRET assay; type: functional, cell-based
In short: (§2)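 LANCE Ultra TR-FRET cAMP assay in CHO-K1 cells stably expressing human D2R long isoform or D4R. Cells were plated in HBSS/5 mM HEPES/0.2 μM metabisulfite, then immediately given compound plus forskolin (10 μM final) for 30 min at room temperature. Eu-cAMP tracer and ULight-anti-cAMP were added for 2 h in the dark. Values are % of maximal dopamine signal, nonlinear regression of triplicate runs, n = 3–4.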

[4] = target: T2, D(4) dopamine receptor; assay: Antagonist activity at human D4 receptor expressed in CHOK1 cells assessed as suppression of dopamine-induced inhibition of forskolin-stimulated cAMP accumulation measured after 30 mins by Eu-cAMP tracer based TR-FRET assay; type: functional, cell-based
[5] = target: T1, D(2) dopamine receptor; assay: Antagonist activity at human D2L receptor expressed in CHOK1 cells assessed as suppression of dopamine-induced inhibition of forskolin-stimulated cAMP accumulation measured after 30 mins by Eu-cAMP tracer based TR-FRET assay relative to dopamine; type: cell-based; conditions: 0.5 h
[6] = target: T2, D(4) dopamine receptor; assay: Agonist activity at human D4 receptor expressed in CHOK1 cells assessed as induction of beta-arrestin recruitment measured after 90 mins by luminescence assay; type: cell-based; in short: as §1
[7] = target: T2, D(4) dopamine receptor; assay: Displacement of [3H]N-methylspiperone from human D4.4 receptor expressed in HEK293 cell membranes measured after 60 mins by scintillation counting method
In short: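 Frozen HEK293 membranes stably expressing human D4.4R (30 μg/well) in EBSS-bicarbonate buffer, pH 7.4, were incubated with 0.4 nM [3H]N-methylspiperone and half-log compound dilutions (30% DMSO vehicle) for 60 min at room temperature. Nonspecific binding was defined by 10 μM (+)-butaclamol. Samples were filtered on GF/B filters and counted by scintillation.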

[8] = target: T1, D(2) dopamine receptor; assay: Agonist activity at human D2L receptor expressed in CHOK1 cells assessed as inhibition of forskolin-induced cAMP accumulation measured after 30 mins by Eu-cAMP tracer based TR-FRET assay; type: cell-based; in short: as §2
[9] = target: T3, D(3) dopamine receptor (Homo sapiens, UniProt P35462); assay: Agonist activity at human D3 receptor expressed in CHOK1 cells assessed as induction of beta-arrestin recruitment measured after 90 mins by luminescence assay; type: cell-based; in short: as §1
[10] = target: T3, D(3) dopamine receptor; assay: Displacement of [3H]N-methylspiperone from human D3 receptor expressed in HEK293 cell membranes measured after 60 mins by scintillation counting method
In short: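 HEK293 cells stably expressing human D3R; membranes in EBSS buffer pH 7.4, stored at −80 °C. 20 μg protein/well with 0.4 nM [3H]N-methylspiperone (final), half-log dilutions in 30% DMSO, in triplicate. 60 min at room temperature, then GF/B filtration. Nonspecific binding with 10 μM (+)-butaclamol.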

[11] = target: T1, D(2) dopamine receptor; assay: Antagonist activity at human D2L receptor expressed in CHOK1 cells assessed as inhibition of dopamine-induced beta-arrestin recruitment measured after 90 mins by luminescence assay; type: cell-based
In short: (§3)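 Antagonist-mode PathHunter β-arrestin assay in CHO-K1 cells stably expressing human D2R long isoform or D3R, seeded overnight. Compound dilutions in PBS with 0.2 μM metabisulfite were co-incubated with an EC80 dopamine concentration for 90 min at 37 °C. Detection reagent was added for 45–60 min at room temperature, then luminescence was read. Values are % of dopamine EC80 response, from nonlinear regression of triplicate runs, n = 3–4.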

[12] = target: T1, D(2) dopamine receptor; assay: Antagonist activity at human D2L receptor expressed in CHOK1 cells assessed as inhibition of dopamine-induced beta-arrestin recruitment measured after 90 mins by luminescence assay relative to control; type: cell-based; in short: as §3
[13] = target: T3, D(3) dopamine receptor; assay: Antagonist activity at human D3 receptor expressed in CHOK1 cells assessed as inhibition of dopamine-induced beta-arrestin recruitment measured after 90 mins by luminescence assay; type: cell-based; in short: as §3
[14] = target: D(1B) dopamine receptor (Homo sapiens) (UniProt P21918); assay: Antagonist activity at D5 receptor (unknown origin) stably expressed in CHOK1 cells assessed as inhibition of dopamine-induced beta-arrestin recruitment measured after 90 mins by luminescence assay; type: cell-based
[15] = target: D(1A) dopamine receptor (Homo sapiens) (UniProt P21728); assay: Agonist activity at D1 receptor (unknown origin) stably expressed in CHOK1 cells assessed as induction of beta-arrestin recruitment measured after 90 mins by luminescence assay; type: cell-based
[16] = target: D(1A) dopamine receptor (Homo sapiens) (UniProt P21728); assay: Antagonist activity at D1 receptor (unknown origin) stably expressed in CHOK1 cells assessed as inhibition of dopamine-induced beta-arrestin recruitment measured after 90 mins by luminescence assay; type: cell-based
[17] = target: D(1B) dopamine receptor (Homo sapiens) (UniProt P21918); assay: Agonist activity at D5 receptor (unknown origin) stably expressed in CHOK1 cells assessed as induction of beta-arrestin recruitment measured after 90 mins by luminescence assay; type: cell-based
[18] = target: T3, D(3) dopamine receptor; assay: Displacement of [3H](R)-(+)-7-OH-DPAT from human D3 receptor expressed in HEK293 cell membranes measured after 90 mins by scintillation counting method
In short: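 Fresh HEK293 hD3R membranes (40 μg/well) in 50 mM Tris, 10 mM MgCl2, 1 mM EDTA, pH 7.4 were incubated with 0.5 nM [3H]-(R)-(+)-7-OH-DPAT and half-log compound dilutions in 30% DMSO for 90 min at room temperature. Nonspecific binding was defined with 10 μM (+)-butaclamol. Samples were filtered on PEI-soaked GF/B filters and counted by scintillation.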

[19] = target: T2, D(4) dopamine receptor; assay: Displacement of [3H](R)-(+)-7-OH-DPAT from human D4.4 receptor expressed in HEK293 cell membranes measured after 90 mins by scintillation counting method
In short: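 HEK293 cells stably expressing human D4.4R; membranes used fresh in 50 mM Tris, 10 mM MgCl2, 1 mM EDTA, pH 7.4. 60 μg protein/well with 3 nM [3H]-(R)-(+)-7-OH-DPAT (final), half-log dilutions in 30% DMSO, in triplicate. 90 min at room temperature, then GF/B filtration. Nonspecific binding with 10 μM (+)-butaclamol.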

[20] = target: T1, D(2) dopamine receptor; assay: Agonist activity at human D2L receptor expressed in CHOK1 cells assessed as induction of beta-arrestin recruitment measured after 90 mins by luminescence assay relative to control; type: cell-based
In short: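 PathHunter enzyme-complementation assay in CHO-K1 cells stably expressing human D2R long isoform, seeded 2625 cells/well and incubated overnight. Compounds diluted in PBS with 0.2 μM sodium metabisulfite, tested at multiple concentrations, 90 min at 37 °C. Detection reagent then 45–60 min at room temperature, luminescence read. Normalized to maximal dopamine response. Nonlinear regression of triplicate runs, n = 3–4.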

[21] = target: T3, D(3) dopamine receptor; assay: Agonist activity at human D3 receptor expressed in CHOK1 cells assessed as induction of beta-arrestin recruitment measured after 90 mins by luminescence assay relative to control; type: cell-based; in short: as §1
[22] = target: T1, D(2) dopamine receptor; assay: Agonist activity at human D2L receptor expressed in CHOK1 cells assessed as inhibition of forskolin-induced cAMP accumulation measured after 30 mins by Eu-cAMP tracer based TR-FRET assay relative to dopamine; type: cell-based; conditions: 0.5 h
[23] = target: T4, D(4) dopamine receptor (Homo sapiens) (UniProt P21917); assay: Antagonist activity at human D4 receptor expressed in CHOK1 cells assessed as inhibition of dopamine-induced beta-arrestin recruitment measured after 90 mins by luminescence assay relative to control; type: cell-based; design: concentration or dose not given beside the values
T4 sequence (whole entry): T2 sequence (P21917 whole entry)

[24] = target: T4, D(4) dopamine receptor (Homo sapiens); assay: Antagonist activity at human D4 receptor expressed in CHOK1 cells assessed as suppression of dopamine-induced inhibition of forskolin-stimulated cAMP accumulation measured after 30 mins by Eu-cAMP tracer based TR-FRET assay relative to dopamine; type: functional, cell-based; design: concentration or dose not given beside the values
[25] = target: T4, D(4) dopamine receptor (Homo sapiens); assay: Agonist activity at human D4 receptor expressed in CHOK1 cells assessed as induction of beta-arrestin recruitment measured after 90 mins by luminescence assay relative to control; type: cell-based; in short: as §1
[26] = target: T4, D(4) dopamine receptor (Homo sapiens); assay: Agonist activity at human D4 receptor expressed in CHOK1 cells assessed as inhibition of forskolin-induced cAMP accumulation measured after 30 mins by Eu-cAMP tracer based TR-FRET assay relative to dopamine; type: functional, cell-based; in short: as §2

T1 sequence (P14416 whole entry, canonical isoform): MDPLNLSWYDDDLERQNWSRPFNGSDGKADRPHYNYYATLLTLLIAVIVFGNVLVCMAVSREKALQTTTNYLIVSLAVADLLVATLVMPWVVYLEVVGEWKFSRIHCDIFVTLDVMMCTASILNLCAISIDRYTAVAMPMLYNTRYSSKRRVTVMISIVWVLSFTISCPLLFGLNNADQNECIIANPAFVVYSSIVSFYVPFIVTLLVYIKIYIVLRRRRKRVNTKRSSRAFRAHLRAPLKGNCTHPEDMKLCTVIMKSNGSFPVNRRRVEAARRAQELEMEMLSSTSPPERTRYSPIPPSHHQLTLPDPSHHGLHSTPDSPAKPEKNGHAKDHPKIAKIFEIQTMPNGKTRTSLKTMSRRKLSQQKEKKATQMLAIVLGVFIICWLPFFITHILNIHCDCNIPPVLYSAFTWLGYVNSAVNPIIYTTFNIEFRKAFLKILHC
T3 sequence (P35462 whole entry): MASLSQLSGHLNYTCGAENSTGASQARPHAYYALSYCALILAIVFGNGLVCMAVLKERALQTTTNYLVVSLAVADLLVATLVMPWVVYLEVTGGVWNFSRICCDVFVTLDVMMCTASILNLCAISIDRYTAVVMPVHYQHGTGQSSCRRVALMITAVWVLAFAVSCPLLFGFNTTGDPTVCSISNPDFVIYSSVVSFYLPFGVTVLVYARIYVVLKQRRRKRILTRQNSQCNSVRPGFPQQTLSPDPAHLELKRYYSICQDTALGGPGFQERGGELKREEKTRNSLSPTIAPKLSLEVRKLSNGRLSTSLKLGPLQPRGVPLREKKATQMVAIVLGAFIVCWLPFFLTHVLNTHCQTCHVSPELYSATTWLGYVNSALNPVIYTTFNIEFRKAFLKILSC
Sequence of D(1A) dopamine receptor (Homo sapiens) (P21728 whole entry): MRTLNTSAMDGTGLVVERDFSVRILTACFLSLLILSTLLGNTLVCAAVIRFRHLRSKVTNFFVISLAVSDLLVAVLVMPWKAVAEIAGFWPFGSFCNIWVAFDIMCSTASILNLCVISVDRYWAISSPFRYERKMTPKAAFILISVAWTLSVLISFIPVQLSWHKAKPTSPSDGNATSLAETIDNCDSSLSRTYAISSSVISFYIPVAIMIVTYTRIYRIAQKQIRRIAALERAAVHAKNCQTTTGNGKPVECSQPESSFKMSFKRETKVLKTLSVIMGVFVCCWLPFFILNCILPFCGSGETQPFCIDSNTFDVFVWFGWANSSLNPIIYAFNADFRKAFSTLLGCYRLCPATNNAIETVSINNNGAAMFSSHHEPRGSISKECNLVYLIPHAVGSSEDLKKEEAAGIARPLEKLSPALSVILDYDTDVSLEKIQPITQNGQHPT
Sequence of D(1B) dopamine receptor (Homo sapiens) (P21918 whole entry): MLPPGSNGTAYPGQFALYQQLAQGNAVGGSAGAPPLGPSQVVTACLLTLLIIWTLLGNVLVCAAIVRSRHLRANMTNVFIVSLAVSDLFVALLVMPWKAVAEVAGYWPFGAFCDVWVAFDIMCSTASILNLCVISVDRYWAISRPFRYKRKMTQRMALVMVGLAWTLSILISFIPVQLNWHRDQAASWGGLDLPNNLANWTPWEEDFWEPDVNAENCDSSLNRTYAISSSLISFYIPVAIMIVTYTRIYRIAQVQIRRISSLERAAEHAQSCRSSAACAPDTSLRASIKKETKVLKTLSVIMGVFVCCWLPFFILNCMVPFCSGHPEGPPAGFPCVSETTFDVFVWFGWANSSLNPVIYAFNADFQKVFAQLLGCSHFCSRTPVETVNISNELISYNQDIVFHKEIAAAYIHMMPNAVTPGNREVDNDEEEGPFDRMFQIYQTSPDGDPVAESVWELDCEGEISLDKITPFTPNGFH

Compound	IC50 [2] [µM]	IC50 [4] [µM]	inhibition (INH) [5] [%]	EC50 [6]	Ki [7] [µM]	Ki [10] [µM]	IC50 [11]	INH [12]	IC50 [13]	EC50 ([3]; read-out: EC50) [µM]	Emax [20] [%]	EC50 ([9]; read-out: EC50) [µM]	Emax [22] [%]	also measured
O=C(CN1CCN(c2ccc(Cl)cn2)CC1)Nc1cccnc1	23.4	40	100	Not Active	5	> 50	Not Active	Not Active	Not Active					EC50 [1]: Not Active; EC50 [3]: Not Active; EC50 [8]: Not Active; EC50 [9]: Not Active
Cc1cccc(NC(=O)CCN2CCN(c3ccccn3)CC2)c1	1.09	1.63		Not Active	0.297	3.79		77.7%		0.612	44.1	1.6	79.7	inhibition [14]: inactive; Activity [15]: inactive; inhibition [16]: inactive; Activity [17]: inactive; Ki [18]: 0.781 µM; Ki [19]: 0.0322 µM; Emax [21]: 41.4%; IC50 ([13]; read-out: IC50): > 50 µM
O=C(CN1CCN(c2ccccn2)CC1)Nc1cccnc1	25.8	86.5	100		6.41	> 50	Not Active		Not Active	1.07	21.3	2.8	38.6	inhibition [23]: 100%; inhibition [24]: 100%; Emax [25]: 19%; EC50 ([6]; read-out: EC50): 2.66 µM; Emax [26]: 47.3%
